Measured values published in ChEMBL document CHEMBL1154034, “Piperazinyl-glutamate-pyridines as potent orally bioavailable P2Y12 antagonists for inhibition of platelet aggregation” (Bioorg Med Chem Lett, 2009).
pKi: −log10 of the molar value.

Tests used:
[1] = Effective half life in Sprague-Dawley rat at 2 mg/kg, iv and 5 mg/kg, po; format: ADME, organism-based; conditions: in vivo
Outline: (§1)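 Male Sprague–Dawley rats, n = 2–4. Dosed by iv infusion at 2 mg/kg and orally at 5 mg/kg.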

[2] = test system: Salmonella enterica subsp. enterica; assay: Toxicity in Salmonella Typhimurium by Ames test; format: organism-based; conditions: salmonella enterica subsp. enterica serovar typhimurium
P2Y purinoceptor 12 [3] = molecular target: T1, P2Y purinoceptor 12 (Homo sapiens, UniProt Q9H244); assay: Binding affinity to human recombinant P2Y12 receptor expressed in CHO cells; format: cell-based
P2Y purinoceptor 12 [4] = molecular target: T1, P2Y purinoceptor 12; assay: Antagonist activity at human P2Y12 receptor assessed as inhibition of ADP-induced platelet-rich plasma aggregation by turbidimetric method; format: functional, cell-free
[5] = Volume of distribution at steady state in Sprague-Dawley rat at 2 mg/kg, iv and 5 mg/kg, po; format: ADME, organism-based; conditions: in vivo, read-out: Vdss; outline: as §1
Rattus norvegicus = assay: Antithrombotic activity in po dosed rat arterial thrombosis model assessed as inhibition of ferric chloride-induced thrombus formation; format: functional, organism-based
[6] = Clearance in Sprague-Dawley rat at 2 mg/kg, iv and 5 mg/kg, po; format: ADME, organism-based; conditions: in vivo; outline: as §1
[7] = Solubility of the compound; format: physicochemical
[8] = Drug concentration in rat bile at 2 mg/kg, iv after 4 hrs; format: ADME, organism-based; design: dose 2 mg/kg, route intravenous; conditions: read-out: Drug uptake
Outline: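 Rats dosed at 2 mg/kg iv; bile collected over 4 h and the fraction of dose recovered determined.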

T1 sequence (Q9H244 whole entry): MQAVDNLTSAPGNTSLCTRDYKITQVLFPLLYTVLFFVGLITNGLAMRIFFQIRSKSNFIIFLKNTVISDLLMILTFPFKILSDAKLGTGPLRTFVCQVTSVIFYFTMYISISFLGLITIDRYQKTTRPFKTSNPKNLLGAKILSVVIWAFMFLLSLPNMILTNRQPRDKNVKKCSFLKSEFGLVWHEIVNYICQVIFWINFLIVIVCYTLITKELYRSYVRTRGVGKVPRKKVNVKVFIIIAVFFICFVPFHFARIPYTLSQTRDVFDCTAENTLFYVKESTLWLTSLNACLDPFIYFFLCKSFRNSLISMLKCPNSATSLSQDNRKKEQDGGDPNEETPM

half-life [1]: 42 min
Kb (P2Y purinoceptor 12 [3]): 8.5 nM
pKi (P2Y purinoceptor 12 [3]): 7.82
Kb (P2Y purinoceptor 12 [4]): 300 nM
Vd [5]: 0.3 L/kg
clearance [6]: 3 mL/min/kg
solubility [7]: Soluble
dose excreted at 4 h [8]: 70%
Compound: CCCCCOC(=O)N1CCN(C(=O)[C@H](CCC(=O)O)NC(=O)c2cc(N3CCC(COC)CC3)cc(-c3ccccc3)n2)CC1
Activity [2]: Non-toxic
Activity (Rattus norvegicus): Dose-dependent effect
